Source: ChEMBL document CHEMBL3124934, “Identification of a methoxynaphthalene scaffold as a core replacement in quinolizidinone amide M(1) positive allosteric modulators” (Bioorg Med Chem Lett, 2014)

Key:
[1] = molecular target: T1, Muscarinic acetylcholine receptor M1 (Homo sapiens) (UniProt P11229); experiment: Positive allosteric modulation of human muscarinic M1 receptor expressed CHO cells assessed as intrinsic potency of acetylcholine-induced calcium mobilization by FLIPR assay relative to control; assay type: functional, cell-based
T1 sequence (whole entry): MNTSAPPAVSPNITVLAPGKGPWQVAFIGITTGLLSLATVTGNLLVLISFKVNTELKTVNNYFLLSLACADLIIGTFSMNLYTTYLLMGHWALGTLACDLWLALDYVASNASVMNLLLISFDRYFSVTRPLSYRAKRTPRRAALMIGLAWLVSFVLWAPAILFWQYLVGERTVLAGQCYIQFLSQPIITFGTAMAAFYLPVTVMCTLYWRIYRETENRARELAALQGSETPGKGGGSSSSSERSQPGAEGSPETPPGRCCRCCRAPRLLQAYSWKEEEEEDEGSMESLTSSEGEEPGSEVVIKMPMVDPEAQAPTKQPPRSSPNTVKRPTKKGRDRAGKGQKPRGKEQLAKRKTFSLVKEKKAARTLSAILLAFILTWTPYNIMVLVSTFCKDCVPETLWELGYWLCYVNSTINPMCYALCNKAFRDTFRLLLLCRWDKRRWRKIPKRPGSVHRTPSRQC
Outline: (§1)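 Human M1 receptor expressed in CHO cells, with calcium mobilization read by FLIPR. Inflection point (IP, nM) and % max response are taken as the numerical average of at least two experiments. Interassay variability was ±30% for IP unless noted otherwise.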

[2] = molecular target: T1, Muscarinic acetylcholine receptor M1 (Homo sapiens); experiment: Positive allosteric modulation of human muscarinic M1 receptor expressed CHO cells assessed as intrinsic potency of acetylcholine-induced calcium mobilization by FLIPR assay; assay type: functional, cell-based; outline: as §1
[3] = molecular target: ATP-dependent translocase ABCB1 (Homo sapiens, UniProt P08183); experiment: Activity at human MDR1 assessed as ratio of permeability from basolateral to apical side over permeability from apical to basolateral side by cell based assay
[4] = Apparent permeability of the compound; assay type: physicochemical; settings: not told
[5] = molecular target: Multidrug resistance protein 1a (Rattus norvegicus, UniProt Q6PSM0); experiment: Activity at rat MDR1a assessed as ratio of permeability from basolateral to apical side over permeability from apical to basolateral side by cell based assay
[6] = Ratio of drug level in cerebrospinal fluid in Sprague-Dawley rat at 10 mg/kg, po to unbound fraction in rat plasma; assay type: ADME, organism-based, CSF/Plasma; design: dose 10 mg/kg, route oral; settings: in vivo
[7] = Plasma protein binding in rat plasma; assay type: ADME, cell-free; settings: read-out: PPB (converted)
[8] = system: Plasma; experiment: Plasma concentration in Sprague-Dawley rat at 10 mg/kg, po; assay type: ADME, organism-based; design: dose 10 mg/kg, route oral; settings: in vivo; note: time not given here
[9] = Ratio of drug level in brain to plasma in Sprague-Dawley rat at 10 mg/kg, po; assay type: ADME, organism-based; design: dose 10 mg/kg, route oral; settings: read-out: BPR
[10] = system: Cerebrospinal fluid; experiment: Drug level in Sprague-Dawley rat cerebrospinal fluid at 10 mg/kg, po; assay type: ADME, organism-based; design: dose 10 mg/kg, route oral; settings: in vivo, read-out: Drug uptake; note: time not given here
[11] = system: Brain; experiment: Drug level in Sprague-Dawley rat brain at 10 mg/kg, po; assay type: ADME, organism-based; design: dose 10 mg/kg, route oral; settings: in vivo, read-out: Drug uptake; note: time not given here
[12] = molecular target: T1, Muscarinic acetylcholine receptor M1 (Homo sapiens); experiment: Positive allosteric modulation of human muscarinic M1 receptor expressed CHO cells assessed as intrinsic potency of acetylcholine-induced calcium mobilization by FLIPR assay relative to acetylcholine; assay type: functional, cell-based; outline: as §1

Chain of ATP-dependent translocase ABCB1 (P08183 whole entry): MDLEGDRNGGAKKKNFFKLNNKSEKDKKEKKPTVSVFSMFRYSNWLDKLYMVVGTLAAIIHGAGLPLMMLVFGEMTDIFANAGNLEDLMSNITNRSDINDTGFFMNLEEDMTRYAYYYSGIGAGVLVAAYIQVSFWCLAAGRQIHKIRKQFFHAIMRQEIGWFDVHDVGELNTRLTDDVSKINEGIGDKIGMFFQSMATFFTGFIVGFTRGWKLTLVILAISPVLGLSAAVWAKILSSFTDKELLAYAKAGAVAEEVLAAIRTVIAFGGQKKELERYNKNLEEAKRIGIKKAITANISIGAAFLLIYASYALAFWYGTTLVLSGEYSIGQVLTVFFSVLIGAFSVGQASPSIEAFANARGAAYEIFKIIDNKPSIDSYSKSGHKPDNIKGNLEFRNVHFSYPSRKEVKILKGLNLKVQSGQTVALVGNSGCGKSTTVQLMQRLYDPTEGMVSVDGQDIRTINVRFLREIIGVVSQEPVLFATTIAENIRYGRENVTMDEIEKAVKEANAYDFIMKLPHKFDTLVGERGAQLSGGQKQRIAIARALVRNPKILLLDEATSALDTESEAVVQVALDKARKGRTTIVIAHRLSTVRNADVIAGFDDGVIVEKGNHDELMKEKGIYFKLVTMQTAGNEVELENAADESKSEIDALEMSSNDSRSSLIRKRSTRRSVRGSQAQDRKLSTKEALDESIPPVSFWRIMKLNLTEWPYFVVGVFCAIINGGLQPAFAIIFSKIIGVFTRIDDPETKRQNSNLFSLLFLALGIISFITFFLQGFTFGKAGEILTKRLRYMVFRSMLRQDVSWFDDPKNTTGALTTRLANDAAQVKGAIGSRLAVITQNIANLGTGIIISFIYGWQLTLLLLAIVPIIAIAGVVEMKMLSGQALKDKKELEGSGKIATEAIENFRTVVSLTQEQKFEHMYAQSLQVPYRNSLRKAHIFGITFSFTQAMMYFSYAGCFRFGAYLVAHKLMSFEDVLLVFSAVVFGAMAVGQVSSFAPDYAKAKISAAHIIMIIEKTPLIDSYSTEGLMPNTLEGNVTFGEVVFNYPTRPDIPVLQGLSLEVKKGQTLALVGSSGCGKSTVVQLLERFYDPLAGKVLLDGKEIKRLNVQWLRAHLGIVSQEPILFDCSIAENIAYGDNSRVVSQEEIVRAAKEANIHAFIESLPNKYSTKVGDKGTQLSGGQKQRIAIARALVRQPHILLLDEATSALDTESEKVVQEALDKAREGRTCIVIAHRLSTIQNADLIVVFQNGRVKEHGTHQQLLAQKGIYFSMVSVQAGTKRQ
Chain of Multidrug resistance protein 1a (Q6PSM0 whole entry): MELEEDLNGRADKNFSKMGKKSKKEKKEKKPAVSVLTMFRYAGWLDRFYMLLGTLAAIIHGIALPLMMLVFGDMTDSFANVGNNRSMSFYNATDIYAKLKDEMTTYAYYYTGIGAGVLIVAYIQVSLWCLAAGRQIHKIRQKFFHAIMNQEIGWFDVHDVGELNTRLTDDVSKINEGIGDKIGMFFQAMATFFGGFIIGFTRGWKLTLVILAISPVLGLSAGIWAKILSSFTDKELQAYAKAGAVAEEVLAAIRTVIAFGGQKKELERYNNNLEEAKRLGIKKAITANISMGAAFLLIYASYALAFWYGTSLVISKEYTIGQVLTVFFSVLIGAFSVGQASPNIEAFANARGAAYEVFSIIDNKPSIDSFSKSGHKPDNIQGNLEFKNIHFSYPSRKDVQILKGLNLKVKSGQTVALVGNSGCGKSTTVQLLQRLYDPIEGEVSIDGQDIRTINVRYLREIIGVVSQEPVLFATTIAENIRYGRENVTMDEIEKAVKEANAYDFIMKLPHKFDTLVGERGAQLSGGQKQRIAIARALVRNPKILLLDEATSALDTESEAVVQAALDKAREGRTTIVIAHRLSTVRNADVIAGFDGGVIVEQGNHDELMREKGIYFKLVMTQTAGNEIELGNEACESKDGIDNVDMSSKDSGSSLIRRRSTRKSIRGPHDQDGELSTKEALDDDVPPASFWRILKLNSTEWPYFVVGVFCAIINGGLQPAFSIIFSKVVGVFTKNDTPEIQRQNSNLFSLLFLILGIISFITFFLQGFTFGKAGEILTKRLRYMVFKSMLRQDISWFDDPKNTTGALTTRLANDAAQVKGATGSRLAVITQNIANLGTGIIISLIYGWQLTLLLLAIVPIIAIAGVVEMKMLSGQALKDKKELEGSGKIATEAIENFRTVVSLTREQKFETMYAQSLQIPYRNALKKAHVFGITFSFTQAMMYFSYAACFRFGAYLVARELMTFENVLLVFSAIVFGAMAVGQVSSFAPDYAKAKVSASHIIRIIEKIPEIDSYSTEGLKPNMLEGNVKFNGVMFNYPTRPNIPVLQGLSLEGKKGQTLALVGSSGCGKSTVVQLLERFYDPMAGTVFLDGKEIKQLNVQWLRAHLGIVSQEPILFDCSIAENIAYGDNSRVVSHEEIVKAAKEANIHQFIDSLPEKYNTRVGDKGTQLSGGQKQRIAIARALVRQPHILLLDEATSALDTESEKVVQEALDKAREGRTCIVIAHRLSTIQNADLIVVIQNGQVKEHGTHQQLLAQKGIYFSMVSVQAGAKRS

| %max [1] [%] | Activity [2] [nM] | Ratio [3] | Papp [4] [×10⁻⁶ cm/s] | Ratio [5] | Ratio [6] | fraction unbound [7] | concentration [8] [nM] | Kp [9] | concentration [10] [nM] | concentration [11] [nM] | fold change (FC) [12] | SMILES |
| --- | --- | --- | --- | --- | --- | --- | --- | --- | --- | --- | --- | --- |
| 88 | 74 |  |  |  |  |  |  |  |  |  |  | C=Cc1ccc(Cc2cc(C(=O)N[C@H]3CCCC[C@@H]3O)c(OC)c3ccccc23)cn1 |
|  |  | 11.1 | 29 | 21.1 |  |  |  |  |  |  |  | N#CC1(c2ccccn2)CCN(Cc2cc(C(=O)N[C@H]3CCCC[C@@H]3O)c(=O)n3ccccc23)CC1 |
| 85 | 140 |  |  |  |  |  |  |  |  |  |  | COc1ccc(Cc2cc(C(=O)N[C@H]3CCCC[C@@H]3O)c(OC)c3ccccc23)cn1 |
| 47 | 7400 |  |  |  |  |  |  |  |  |  |  | CCc1c(C(=O)N[C@H]2CCCC[C@@H]2O)cc(Cc2ccc(Cl)nc2)c2ccccc12 |
|  | 5400 |  |  |  |  |  |  |  |  |  |  | COc1c(C(=O)O)cc(CN2CCC(C#N)(c3ccccn3)CC2)c2ccccc12 |
| 18 | > 10000 |  |  |  |  |  |  |  |  |  |  | CC(=O)Oc1c(C(=O)N[C@H]2CCCC[C@@H]2O)cc(Cc2ccc(Cl)nc2)c2ccccc12 |
| 83 | 3900 |  |  |  |  |  |  |  |  |  |  | COc1c(C(=O)N[C@H]2CCCC[C@@H]2O)cc(CN2CCN(c3cnn(C)c3)CC2)c2ccccc12 |
| 68 | 1100 |  |  |  |  |  |  |  |  |  |  | C=CCOc1c(C(=O)N[C@H]2CCCC[C@@H]2O)cc(Cc2ccc(Cl)nc2)c2ccccc12 |
| 57 | 4000 |  |  |  |  |  |  |  |  |  |  | COc1c(C(=O)N[C@H]2CCCC[C@@H]2O)cc(CN2CCN(c3cc4ccccc4cn3)CC2)c2ccccc12 |
| 93 | 121 | 1.6 | 35 | 2.1 | 0.9 | 0.016 | 6020 | 0.21 | 91 | 1200 | 100 | COc1c(C(=O)N[C@H]2CCCC[C@@H]2O)cc(Cc2ccc(C)nc2)c2ccccc12 |
| 77 | 17 | 1.1 | 27 | 1.4 |  | 0.001 | 29000 | 0.06 |  | 1600 |  | COc1c(C(=O)N[C@H]2CCCC[C@@H]2O)cc(Cc2ccc(-c3cnn(C)c3)nc2)c2ccccc12 |
| 74 | 260 | 1.3 | 32 | 1.9 | < 0.1 | 0.1 | 2060 | 0.22 | 5 | 420 |  | COc1c(C(=O)N[C@H]2CCCC[C@@H]2O)cc(Cc2ccc(Cl)nc2)c2ccccc12 |
| 62 | 303 | 1.7 | 31 | 2.3 |  |  |  |  |  |  |  | COc1c(C(=O)N[C@H]2CCCC[C@@H]2O)cc(CN2CCC(C#N)(c3ccccn3)CC2)c2ccccc12 |
| 73 | 190 |  |  |  |  |  |  |  |  |  |  | CCc1ccc(Cc2cc(C(=O)N[C@H]3CCCC[C@@H]3O)c(OC)c3ccccc23)cn1 |
| 76 | 170 |  |  |  |  |  |  |  |  |  |  | COc1c(C(=O)N[C@H]2CCCC[C@@H]2O)cc(Cc2ccc(SC)nc2)c2ccccc12 |
| 83 | 87 | 1.7 | 31 | 3.2 | 0.34 | 0.014 | 2100 | 0.17 | 8.7 | 370 |  | COc1c(C(=O)N[C@H]2CCCC[C@@H]2O)cc(Cc2ccc(-n3cccn3)nc2)c2ccccc12 |
| 37 | 980 |  |  |  |  |  |  |  |  |  |  | CCOc1c(C(=O)N[C@H]2CCCC[C@@H]2O)cc(Cc2ccc(Cl)nc2)c2ccccc12 |
|  | 3330 |  |  |  |  |  |  |  |  |  |  | COc1ccc(Cc2cc(C(=O)O)c(OC)c3ccccc23)cc1 |
| 73 | 24 | 0.9 | 28 | 1.5 | 0.38 | 0.006 | 4900 | 0.2 | 11 | 860 | 10 | COc1c(C(=O)N[C@H]2CCCC[C@@H]2O)cc(Cc2ccc(-c3cccnc3)nc2)c2ccccc12 |
| 35 | 9100 |  |  |  |  |  |  |  |  |  |  | O=C(N[C@H]1CCCC[C@@H]1O)c1cc(Cc2ccc(Cl)nc2)c2ccccc2c1O |
